# How the values were obtained:
# MDA-MB-231 cells [1] = assay type: in vivo, mouse; conditions: 15 mg/kg ip every other day
# Outline: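 Six-week-old female NSG mice, in groups of 4, received 2 × 10^6 cells (grown in RPMI with 5% FBS) into the fourth mammary fat pad. Tumors grew for 2 weeks before stapled peptide treatment began, given intraperitoneally every other day for 5 weeks, […]. Mice were then euthanized and the dissected tumors were weighed individually.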
# [2] = Tolerability in treated NSG mice; assay type: in vivo, mouse
# MDA-MB-231 cells [3] = assay: Ki67 and CD31 staining of primary tumors; assay type: in vivo, mouse
# breast cancer cells = assay: Cell proliferation in vitro; assay type: cell-based
# [4] = Biodistribution of I125-labeled peptides; assay type: in vivo, mouse
# [5] = Blood clearance of I125-labeled peptides; assay type: in vivo, mouse; conditions: calculated by the authors, stated in Discussion
# Outline: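 Peptides were iodinated with I125 on iodination beads (1 bead per 50 µg peptide): I125 was preincubated with the beads for 5 min, then peptide in PBS was added for 15 to 20 min. Free label was removed on 1K-cutoff filters, and labeling efficiency was checked by TLC (85% methanol). Dosing was i.v. via the tail vein, with blood drawn from the opposite vein at 5, 30, 60 min, 3 h and 24 h (3 animals). Blood was weighed, gamma-counted and expressed as activity/g to derive half-life.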
# WASF3 = conditions: in vitro; cited from earlier work
substance,measurement,setting,value
FAM-PEG3-LEK*TNS* LAKIIRQL (sidechain bridge or staple) [WAHM1],weight of the tumors at conclusion of treatment,"MDA-MB-231 cells [1]; 5 weeks, vs control tumors",significant reduction
same,number of surface tumor nodules on the lungs,"MDA-MB-231 cells [1]; 5 weeks, vs vehicle control",significant reduction in the number of surface tumor nodules
same,dissemination of tumor cells (bioluminescence imaging),"MDA-MB-231 cells [1]; after 5 weeks, vs DMSO vehicle",significant reduction in the observed extent of dissemination of tumor cells
same,overall body weight at conclusion of treatment,"[2]; 15 mg/kg ip every other day, 5 weeks",reduced
same,morbidity at the higher dose,"[2]; 30 mg/kg ip every other day, after 2 weeks, dose discontinued",significant morbidity and weight loss
same,Ki67 staining of primary tumors (proliferation potential),"MDA-MB-231 cells [3]; WAHM1-treated vs control mice, printed as 25% vs 22%, no significant difference",25%
same,number and size of microvessels in the primary tumors (anti-CD31),"MDA-MB-231 cells [3]; after 5 weeks, vs vehicle alone",significant reduction after 5 weeks in the number and size of microvessels
same,effect on cell proliferation,breast cancer cells,does not affect cell proliferation
same,"tumor uptake, WAHM1 compared with WANT3-v1","[4]; I125-labeled Tyr-N-term versions, SPECT",significantly greater than for the WANT3-v1 peptide
same,radioactivity per gram of tissue (gamma counting),"[4]; I125-labeled peptide, organs and tumor isolated after 72 h",significant uptake in tumors after 72 hours
same,retention time in the blood system,[5],~ 30 minutes
same,phosphoactivation of WASF3,WASF3,suppresses phosphoactivation of WASF3

# Source: PMC5480654 (Cancer Growth and Metastasis, 2017)
